{"source": "ChEMBL document CHEMBL1142176", "about": "“Antileishmanial effect of 3-aminooxy-1-aminopropane is due to polyamine depletion” (Antimicrob Agents Chemother, 2007)", "key": {"Leishmania donovani [1]": {"test_system": "Leishmania donovani", "test": "Growth inhibition of wild type Leishmania donovani AG83 promastigotes after 72 hrs by MTT method", "conditions": "AG83, 72 h"}, "Leishmania donovani [2]": {"test_system": "Leishmania donovani", "test": "Growth inhibition of wild type Leishmania donovani AG83 amastigotes in J774A.1 after 5 days by luciferase reporter assay", "conditions": "AG83, J774.A1, 120 h"}, "J774.A1": {"test_system": "J774.A1", "test": "Growth inhibition of J774A.1 macrophage cells after 24 hrs by MTT method", "format": "functional, cell-based", "conditions": "Mus musculus, J774.A1, 24 h", "how_it_was_run": "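J774A.1 murine macrophages kept at 37°C in RPMI 1640 with 10% FBS. Viability was read 24 h after drug addition.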"}, "Leishmania donovani [3]": {"test_system": "Leishmania donovani", "test": "Reversal of growth inhibition of Leishmania donovani promastigotes at 50 uM after 24 hrs of 1 mM spermidine treatment", "format": "functional, organism-based", "how_it_was_run": "(§1)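 Promastigotes grown at 22°C in M-199 (Hanks' salts, 25 mM HEPES, 10% FBS, 100 µg/ml gentamicin) with 50 µM drug. 1 mM putrescine or spermidine was added after 24 h or 48 h of treatment. Growth was followed over 120 h by hemocytometer counts every 24 h. Mean ± SD of three determinations.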"}, "Leishmania donovani [4]": {"test_system": "Leishmania donovani", "test": "Growth inhibition of Leishmania donovani SAG-resistant R2 LV patient isolate promastigotes in J774A.1 cells after 5 days", "format": "functional, organism-based"}, "Leishmania donovani [5]": {"test_system": "Leishmania donovani", "test": "Growth inhibition of Leishmania donovani SAG-resistant GE1 LV patient isolate amastigotes in J774A.1 cells after 5 days", "format": "functional, organism-based", "conditions": "J774.A1, 120 h", "how_it_was_run": "(§2)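 J774A.1 murine macrophages kept at 37°C in RPMI 1640 with 10% FBS. 1 x 10^5 cells per well were infected with 1 x 10^6 stationary-phase luciferase-expressing (pGL-NEO LUC) promastigotes in M-199 with 10% FBS. Free parasites were washed off after 3 h, then drug was added at a range of concentrations for 5 days. Luciferase was read from washed adherent macrophages, and IC50 was taken from a concentration vs RLU plot.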"}, "[6]": {"molecular_target": "T1, Ornithine decarboxylase (Leishmania donovani) (UniProt P27116)", "T1 sequence (whole entry)": "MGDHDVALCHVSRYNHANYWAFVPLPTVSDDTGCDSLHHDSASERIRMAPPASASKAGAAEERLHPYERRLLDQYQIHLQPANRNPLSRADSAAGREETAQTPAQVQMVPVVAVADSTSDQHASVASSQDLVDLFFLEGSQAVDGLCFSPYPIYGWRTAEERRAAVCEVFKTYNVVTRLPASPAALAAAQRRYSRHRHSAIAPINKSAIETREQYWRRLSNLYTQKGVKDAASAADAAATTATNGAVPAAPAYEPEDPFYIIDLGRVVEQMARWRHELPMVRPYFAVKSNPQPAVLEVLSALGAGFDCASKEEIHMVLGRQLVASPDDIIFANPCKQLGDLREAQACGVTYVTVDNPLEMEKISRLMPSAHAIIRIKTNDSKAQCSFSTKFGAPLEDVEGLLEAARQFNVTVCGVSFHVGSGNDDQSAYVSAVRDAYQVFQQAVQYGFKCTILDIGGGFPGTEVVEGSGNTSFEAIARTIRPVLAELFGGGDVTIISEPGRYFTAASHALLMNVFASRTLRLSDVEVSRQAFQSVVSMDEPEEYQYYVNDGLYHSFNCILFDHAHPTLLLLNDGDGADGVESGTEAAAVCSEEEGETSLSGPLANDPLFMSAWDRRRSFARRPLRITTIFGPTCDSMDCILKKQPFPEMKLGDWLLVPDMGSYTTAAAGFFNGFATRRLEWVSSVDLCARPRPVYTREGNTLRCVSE", "test": "Inhibition of ODC in Leishmania donovani promastigotes at 50 uM after 48 hrs", "how_it_was_run": "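Late-log promastigotes (1 x 10^7) were treated 48 h, then washed in PBS and freeze-thaw lysed in 50 mM Tris-HCl pH 7.5, 10 µM EDTA, 2.5 mM DTT. Released 14CO2 is expressed as nmol CO2/mg protein/h (Bradford). Mean ± SD, n = 3.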"}, "Leishmania donovani [7]": {"test_system": "Leishmania donovani", "test": "Reversal of growth inhibition of Leishmania donovani promastigotes at 50 uM after 48 hrs of 1 mM spermidine treatment", "format": "functional, organism-based", "how_it_was_run": "as §1"}, "Leishmania donovani [8]": {"test_system": "Leishmania donovani", "test": "Growth inhibition of Leishmania donovani AG83 amastigotes transfected with episomal ODC gene construct overproducing ODC", "format": "functional, organism-based"}, "Leishmania donovani [9]": {"test_system": "Leishmania donovani", "test": "Growth inhibition of Leishmania donovani SAG-resistant GE1 LV patient isolate promastigotes in J774A.1 cells after 5 days", "format": "functional, organism-based"}, "Leishmania donovani [10]": {"test_system": "Leishmania donovani", "test": "Growth inhibition of Leishmania donovani promastigotes S1 LV patient isolate in J774A.1 cells after 5 days", "format": "functional, organism-based"}, "Leishmania donovani [11]": {"test_system": "Leishmania donovani", "test": "Growth inhibition of Leishmania donovani AG83 promastigotes transfected with episomal ODC gene construct overproducing ODC", "format": "functional, organism-based", "how_it_was_run": "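Late-log-phase promastigotes, cultured at 22°C in M-199 (Hanks' salts, 25 mM HEPES, 10% FBS, gentamicin), were exposed to drug for 72 h. MTT was then added for 4 h, the reaction was stopped with acidic isopropanol, and absorbance was read at 570 nm to give IC50. Two or more independent experiments were run in triplicate.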"}, "Leishmania donovani [12]": {"test_system": "Leishmania donovani", "test": "Growth inhibition of Leishmania donovani SAG-resistant R1 LV patient isolate amastigotes in J774A.1 cells after 5 days", "format": "functional, organism-based", "conditions": "J774.A1, 120 h", "how_it_was_run": "as §2"}, "Leishmania donovani [13]": {"test_system": "Leishmania donovani", "test": "Reduction of spermidine level in Leishmania donovani promastigotes at 50 uM after 48 hrs relative to control", "format": "functional", "set-up": "scale not given: the % may be the effect or the level left", "how_it_was_run": "(§3)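 Log-phase promastigotes (1 x 10^7) were exposed 48 h and pelleted at 2,000 x g, 4°C. Acid extracts were dansyl-chloride derivatized before column and analysed by C18 reversed-phase HPLC. Values are vs untreated controls, mean ± SD (n = 3), Student's t test, P < 0.05.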"}, "Leishmania donovani [14]": {"test_system": "Leishmania donovani", "test": "Reduction of putrescine level in Leishmania donovani promastigotes at 50 uM for after 48 hrs relative to control", "format": "functional", "set-up": "scale not given: the % may be the effect or the level left", "how_it_was_run": "as §3"}, "Leishmania donovani [15]": {"test_system": "Leishmania donovani", "test": "Reversal of growth inhibition of Leishmania donovani promastigotes at 50uM after 24 hrs of 1 mM putrescine treatment", "format": "functional, organism-based", "how_it_was_run": "as §1"}, "Leishmania donovani [16]": {"test_system": "Leishmania donovani", "test": "Growth inhibition of Leishmania donovani SAG-resistant R2 LV patient isolate amastigotes in J774A.1 cells after 5 days", "format": "functional, organism-based", "conditions": "J774.A1, 120 h", "how_it_was_run": "as §2"}, "Leishmania donovani [17]": {"test_system": "Leishmania donovani", "test": "Reduction of trypanothione level in Leishmania donovani promastigotes at 50 uM after 48 hrs relative to control", "format": "functional", "set-up": "scale not given: the % may be the effect or the level left", "how_it_was_run": "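Log-phase promastigotes were treated 48 h before harvest, compared with untreated controls. Mean ± SD, n = 3, Student's t test.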"}, "Leishmania donovani [18]": {"test_system": "Leishmania donovani", "test": "Reversal of growth inhibition of Leishmania donovani promastigotes at 50uM after 48 hrs of 1 mM putrescine treatment", "format": "functional, organism-based", "how_it_was_run": "as §1"}, "Leishmania donovani [19]": {"test_system": "Leishmania donovani", "test": "Growth inhibition of Leishmania donovani SAG-resistant R1 LV patient isolate promastigotes in J774A.1 cells after 5 days", "format": "functional, organism-based"}, "Leishmania donovani [20]": {"test_system": "Leishmania donovani", "test": "Growth inhibition of Leishmania donovani amastigotes S1 LV patient isolate in J774A.1 cells after 5 days", "format": "functional, organism-based", "conditions": "J774.A1, 120 h", "how_it_was_run": "as §2"}}, "note": "Active and inactive are the calls of the source. No cut-off for these calls is given here.", "data": [{"smiles": "NCCCC(N)(C(=O)O)C(F)F", "note": "(stereo not drawn) [EFLORNITHINE]", "values": [{"measurement": "IC50", "setting": "Leishmania donovani [1]", "value": "> 10000", "unit": "µM"}, {"measurement": "IC50", "setting": "Leishmania donovani [2]", "value": 50, "unit": "µM"}]}, {"smiles": "NCCCON", "values": [{"measurement": "IC50", "setting": "J774.A1", "value": "> 200", "unit": "µM"}, {"measurement": "Activity", "setting": "Leishmania donovani [3]", "value": "Active"}, {"measurement": "IC50", "setting": "Leishmania donovani [4]", "value": 46, "unit": "µM"}, {"measurement": "IC50", "setting": "Leishmania donovani [5]", "value": "> 200", "unit": "µM"}, {"measurement": "inhibition", "setting": "[6]", "value": 76, "unit": "%"}, {"measurement": "IC50", "setting": "Leishmania donovani [1]", "value": 42, "unit": "µM"}, {"measurement": "Activity", "setting": "Leishmania donovani [7]", "value": "Active"}, {"measurement": "IC50", "setting": "Leishmania donovani [8]", "value": "> 100", "unit": "µM"}, {"measurement": "IC50", "setting": "Leishmania donovani [9]", "value": "> 400", "unit": "µM"}, {"measurement": "IC50", "setting": "Leishmania donovani [10]", "value": 19, "unit": "µM"}, {"measurement": "IC50", "setting": "Leishmania donovani [11]", "value": 155, "unit": "µM"}, {"measurement": "IC50", "setting": "Leishmania donovani [12]", "value": "> 200", "unit": "µM"}, {"measurement": "IC50", "setting": "Leishmania donovani [2]", "value": 5, "unit": "µM"}, {"measurement": "Activity", "setting": "Leishmania donovani [13]", "value": 44, "unit": "%"}, {"measurement": "Activity", "setting": "Leishmania donovani [14]", "value": 70, "unit": "%"}, {"measurement": "Activity", "setting": "Leishmania donovani [15]", "value": "Active"}, {"measurement": "IC50", "setting": "Leishmania donovani [16]", "value": "> 200", "unit": "µM"}, {"measurement": "Activity", "setting": "Leishmania donovani [17]", "value": 79, "unit": "%"}, {"measurement": "Activity", "setting": "Leishmania donovani [18]", "value": "Active"}, {"measurement": "IC50", "setting": "Leishmania donovani [19]", "value": "> 400", "unit": "µM"}, {"measurement": "IC50", "setting": "Leishmania donovani [20]", "value": 10, "unit": "µM"}]}]}
